Results taken from ChEMBL document CHEMBL1268930, “Design, synthesis, and biological evaluation of dibromotyrosine analogues inspired by marine natural products as inhibitors of human prostate cancer proliferation, invasion, and migration” (Bioorg Med Chem, 2010).
The source made the active and inactive calls. The rule behind the calls is not given here.

How the values were obtained:
PC-3 [1] = assay: Antiproliferative activity against human PC3 cells after 72 hrs by MTT assay; type: functional, cell-based; details: PC-3, 72 h
In short: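 PC-3 cells seeded at 8×10^3/well and attached 24 h. Medium replaced with serum-free RPMI containing compound (10, 50, 100 µM; DMSO stock, 0.2% DMSO at 100 µM) for 72 h at 37 °C, 5% CO2. MTT added for 4 h, solubilized, absorbance at 570 nm. % survival relative to DMSO; IC50 by nonlinear regression of log concentration vs % survival; n = 3/dose.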

PC-3 [2] = assay: Antimigratory activity against human PC3 cells after 24 hrs under serum-free condition by wound-healing assay; type: functional, cell-based; details: PC-3, 24 h
In short: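 Confluent PC-3 monolayers (>95%) were scratched with a pipette tip and washed with PBS and serum-free medium. Compounds were added at 20, 50 and 100 µM in serum-free medium, with 0.2% DMSO vehicle, for 24 h. Cells were fixed and Diff-Quick stained. Cells migrating into the wound were counted in ≥3 random fields at 400×. IC50 for 50% inhibition of migration; n = 3/dose.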

Gallus gallus [3] = species on record: Gallus gallus; assay: Antiangiogenic activity in chicken embryo chorioallantoic membrane model assessed as number of blood vessels per 48 mm2 area around the treatment disc <12 at 1 to 50 ug/disc after 48 hrs
Gallus gallus [4] = species on record: Gallus gallus; assay: Antiangiogenic activity in chicken embryo chorioallantoic membrane model assessed as number of blood vessels per 48 mm2 area around the treatment disc >16. 3 at 1 to 50 ug/disc after 48 hrs; type: functional, tissue-based
In short: (§1)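 Fertilized hen eggs incubated at 37 °C, constant humidity; shell windowed and taped, eggs kept upright. Compounds in CH2Cl2 or MeOH loaded on 2-mm cellulose nitrate discs (1, 10, 50 µg/disc), placed on CAM on day five between large vessels. Imaged at 0 h and every 6 h to 48 h. Blood vessels counted per 8.0 × 6.0 mm area around the disc, plus vessel length change. Graded on a 0–3 scale.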

[5] = Cytotoxicity against rat bone marrow cells assessed as inhibition of colony formation at 100 uM by clonogenic assay; type: cell-based; details: bone marrow cell
In short: (§2)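 Rat femur bone marrow mononuclear cells isolated on a Histopaque-1077 gradient. 20,000 cells were plated in methylcellulose with FCS and rat recombinant GM-CSF, IL-3 and SCF (HALO kit), with compounds or vehicle. After 5 days GM-CFC colonies were measured as ATP luminescence (luciferase/luciferin) against a same-day standard curve. Results were normalized to vehicle means; n = 4; two-way ANOVA with Bonferroni tests.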

Gallus gallus [6] = species on record: Gallus gallus; assay: Antiangiogenic activity in chicken embryo chorioallantoic membrane model at 1 to 50 ug/disc after 48 hrs; type: functional, tissue-based; in short: as §1
PC-3 [7] = assay: Antiinvasive activity against human PC3 cells at 50 uM after 24 hrs by cultrex BME assay; type: functional, cell-based
In short: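 PC-3 cells in RPMI with 10% FBS at 37 °C, 5% CO2. The top chamber was coated with BME overnight, then seeded with 50,000 cells in serum-free RPMI. Compounds were added to the top chamber from a 6× (300 µM) solution. The lower chamber held medium with 10% FBS, fibronectin (1 µL/mL) and fMLP (10 nM). After 24 h the invaded cells were labelled with calcein-AM for 1 h, read at ex 485/em 520 nm and counted from a standard curve. n = 3.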

[8] = Cytotoxicity against rat bone marrow cells assessed as inhibition of colony formation at 10 uM by clonogenic assay; type: cell-based; details: bone marrow cell; in short: as §2

SMILES | IC50 (PC-3 [1]) | IC50 (PC-3 [2]) | Activity (Gallus gallus [3]) | Activity (Gallus gallus [4]) | Activity [5] | Activity (Gallus gallus [6]) | Activity (PC-3 [7]) | Activity [8]
CCOC(=O)Cc1cc(Br)c(O)c(Br)c1 | > 100 µM | > 100 µM |  | inactive | Non-toxic |  |  | 
CCOC(=O)Cc1cc(Br)c(OCCCc2ccc(OC)cc2)c(Br)c1 | 40 µM | 57.9 µM |  |  | Non-toxic | Active | Active | 
CCOC(=O)Cc1cc(Br)c(OC(C)=O)c(Br)c1 | > 100 µM | > 100 µM |  |  |  |  |  | 
NC(=O)Cc1cc(Br)c(O)c(Br)c1 | > 100 µM | > 100 µM |  | inactive | Non-toxic |  |  | 
CCOC(=O)Cc1cc(Br)c(OC/C=C(/C)CC/C=C(/C)CCC=C(C)C)c(Br)c1 | 16.5 µM | 19.9 µM |  |  | Non-toxic | Active | Active | 
CC(=O)Oc1c(Br)cc(CC(N)=O)cc1Br | > 100 µM | 74.8 µM |  |  |  | Active |  | 
NC(=O)CC1(O)C=C(Br)C(=O)C(Br)=C1 [VERONGIAQUINOL] |  |  |  |  |  |  |  | Toxic
CCOC(=O)Cc1cc(Br)c(OC(=O)c2ccncc2)c(Br)c1 | > 100 µM | 44.6 µM | Active |  |  |  |  | 

Further lines, with some results ahead:

IC50 (PC-3 [1]) | IC50 (PC-3 [2]) | SMILES | Activity (Gallus gallus [3]) | Activity (Gallus gallus [4]) | Activity [5] | Activity (Gallus gallus [6]) | Activity (PC-3 [7]) | Activity [8]
> 100 µM | 12.2 µM | NC(=O)Cc1cc(Br)c(OC(=O)c2ccccc2)c(Br)c1 | Active |  |  |  |  | 
> 100 µM | 44.6 µM | CCOC(=O)Cc1cc(Br)c(OC(=O)c2ccccc2)c(Br)c1 |  |  |  | Active |  | 
> 100 µM | 18.9 µM | COc1ccc(CC(=O)Oc2c(Br)cc(CC(N)=O)cc2Br)cc1 | Active |  |  |  |  | 
29.7 µM | 75.5 µM | CCOC(=O)Cc1cc(Br)c(OCc2ccccc2)c(Br)c1 | Active |  |  |  |  | 
> 100 µM | < 10 µM | CCOC(=O)Cc1cc(Br)c(OC(=O)Cc2ccc(OC)cc2)c(Br)c1 |  |  |  | Active |  | 
49.2 µM | 91.3 µM | CCOC(=O)Cc1cc(Br)c(OCCC(C)C)c(Br)c1 |  | inactive | Non-toxic |  |  | 
